In ChEMBL document CHEMBL1151231, “Antitumor agents. 233. Lantalucratins A-F, new cytotoxic naphthoquinones from Lantana involucrata” (J Nat Prod, 2004):
The source made the active and inactive calls. The rule behind the calls is not given here.

Key:
KB [1] = assay: Cytotoxicity against human KB cells after 3 days by SRB assay; type: functional, cell-based; settings: 72 h
In short: (§1)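 Freshly trypsinized cells were seeded at 1500-7500 cells per well with test compound added from DMSO-diluted stock and cultured for 3 days. Attached cells were fixed with cold 50% trichloroacetic acid, stained with 0.4% sulforhodamine B, and the bound dye was solubilized and read at 562 nm. IC50 is the concentration giving a 50% drop in absorbance, or growth, relative to untreated cells.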

CAKI-1 [2] = assay: Cytotoxicity against human Caki1 cells after 3 days by SRB assay; type: functional, cell-based; settings: CAKI-1, 72 h; in short: as §1
[3] = Cytotoxicity against human U87MG cells after 3 days by SRB assay; type: functional, cell-based, U-87MG ATCC; settings: U-87 MG, 72 h; in short: as §1
MCF7 [4] = assay: Cytotoxicity against human MCF7 cells after 3 days by SRB assay; type: functional, cell-based; settings: MCF7, 72 h; in short: as §1
[5] = Cytotoxicity against vincristine-resistant human KBVIN cells after 3 days by SRB assay; type: functional, cell-based; settings: 72 h; in short: as §1
HOS [6] = assay: Cytotoxicity against human HOS cells after 3 days by SRB assay; type: functional, cell-based; settings: 72 h; in short: as §1
KB [7] = assay: Cytotoxicity against camptothecin-resistant human KB cells after 3 days by SRB assay; type: functional, cell-based; settings: 72 h; in short: as §1
A549 [8] = assay: Cytotoxicity against human A549 cells after 3 days by SRB assay; type: functional, cell-based; settings: A549, 72 h; in short: as §1
1A9 [9] = assay: Cytotoxicity against human 1A9 cells after 3 days by SRB assay; type: functional, cell-based; settings: 1A9, 72 h; in short: as §1
1A9 [10] = assay: Cytotoxicity against paclitaxel-resistant human 1A9 cells after 3 days by SRB assay; type: functional, cell-based; settings: 1A9, 72 h; in short: as §1
KB [11] = assay: Cytotoxicity against etoposide-resistant human KB cells after 3 days by SRB assay; type: functional, cell-based; settings: 72 h; in short: as §1
CAKI-1 [12] = assay: Cytotoxicity against human Caki1 cells at 10 uM after 3 days by SRB assay; type: functional; settings: for inhibition at 10 µM: CAKI-1, 72 h
KB [13] = assay: Cytotoxicity against vincristine-resistant human KBVIN cells at 10 uM after 3 days by SRB assay; type: functional
1A9 [14] = assay: Cytotoxicity against paclitaxel-resistant human 1A9 cells at 10 uM after 3 days by SRB assay; type: functional; settings: for inhibition at 10 µM: 1A9, 72 h
KB [15] = assay: Cytotoxicity against etoposide-resistant human KB cells at 10 uM after 3 days by SRB assay; type: functional
KB [16] = assay: Cytotoxicity against human KB cells at 10 uM after 3 days by SRB assay; type: functional
[17] = (§2) Cytotoxicity against human U87MG cells at 10 uM after 3 days by SRB assay; type: functional, U-87MG ATCC; settings: U-87 MG, 72 h
A549 [18] = assay: Cytotoxicity against human A549 cells at 10 uM after 3 days by SRB assay; type: functional
MCF7 [19] = assay: Cytotoxicity against human MCF7 cells at 10 uM after 3 days by SRB assay; type: functional; settings: MCF7, 72 h
HOS [20] = assay: Cytotoxicity against human HOS cells at 10 uM after 3 days by SRB assay; type: functional, cell-based
1A9 [21] = assay: Cytotoxicity against human 1A9 cells at 10 uM after 3 days by SRB assay; type: functional, cell-based
KB [22] = assay: Cytotoxicity against camptothecin-resistant human KB cells at 10 uM after 3 days by SRB assay; type: functional, cell-based
U-87MG ATCC = assay: as §2; type: functional

Compound: C=C(C)C1CC2=C(O1)c1ccccc1C(=O)C2=O (configuration not stated)
- IC50 (KB [1]): 3 µM
- IC50 (CAKI-1 [2]): 9.6 µM
- IC50 [3]: 3.4 µM
- IC50 (MCF7 [4]): 1.2 µM
- IC50 [5]: 3.9 µM
- IC50 (HOS [6]): 4 µM
- IC50 (KB [7]): 2.2 µM
- IC50 (A549 [8]): 2.7 µM
- IC50 (1A9 [9]): 2.1 µM
- IC50 (1A9 [10]): 2.3 µM
- IC50 (KB [11]): 3 µM

Compound: C=C(C)C1CC2=C(O1)C(=O)c1ccccc1C2=O (stereo not drawn) [DEHYDROISO-ALPHA-LAPACHONE]
- IC50 (KB [1]): 4.1 µM
- IC50 (CAKI-1 [2]): > 10 µM
- IC50 [3]: 2.6 µM
- IC50 (MCF7 [4]): 1.2 µM
- IC50 [5]: 5.7 µM
- IC50 (HOS [6]): 3.6 µM
- inhibition at 10 µM (CAKI-1 [12]): 26%
- IC50 (KB [7]): 3.2 µM
- IC50 (A549 [8]): 6.4 µM
- IC50 (1A9 [9]): 2.6 µM
- IC50 (1A9 [10]): 2.8 µM
- IC50 (KB [11]): 3.5 µM

Compound: C=C(C)C1CC2=C(O1)c1cccc(OC)c1C(=O)C2=O (configuration not stated) [LANTALUCRATIN A]
- IC50 (KB [1]): > 5 µM
- IC50 [3]: 4.7 µM
- IC50 (MCF7 [4]): 1.6 µM
- inhibition at 10 µM (KB [13]; 72 h): 17%
- inhibition at 10 µM (1A9 [14]): 45%
- IC50 [5]: > 5 µM
- inhibition at 10 µM (KB [15]; 72 h): 43%
- IC50 (HOS [6]): 4.8 µM
- Activity (CAKI-1 [12]): inactive
- IC50 (KB [7]): 2.1 µM
- IC50 (A549 [8]): 3.3 µM
- IC50 (1A9 [9]): 3.9 µM
- IC50 (1A9 [10]): > 5 µM
- IC50 (KB [11]): > 5 µM
- inhibition at 10 µM (KB [16]; 72 h): 46%

Compound: C=C(C)C1CC2=C(O1)c1cccc(O)c1C(=O)C2=O (configuration not stated) [LANTALUCRATIN B]
- IC50 (KB [1]): 2.3 µM
- IC50 (CAKI-1 [2]): > 5 µM
- IC50 [3]: 1.9 µM
- IC50 (MCF7 [4]): 1 µM
- IC50 [5]: 2.4 µM
- IC50 (HOS [6]): 2.5 µM
- inhibition at 10 µM (CAKI-1 [12]): 16%
- IC50 (KB [7]): 1 µM
- IC50 (A549 [8]): 1.8 µM
- IC50 (1A9 [9]): 1.5 µM
- IC50 (1A9 [10]): 2.1 µM
- IC50 (KB [11]): 2.1 µM

Compound: C=C(C)C1CC2=C(O1)c1ccc(O)cc1C(=O)C2=O (configuration not stated) [LANTALUCRATIN C]
- IC50 (KB [1]): 6.9 µM
- IC50 [3]: 7.3 µM
- IC50 (MCF7 [4]): 4.9 µM
- IC50 [5]: 6.3 µM
- IC50 (HOS [6]): 4.7 µM
- IC50 (KB [7]): 5.2 µM
- IC50 (A549 [8]): 6 µM
- IC50 (1A9 [9]): 9.4 µM
- IC50 (1A9 [10]): 6.5 µM
- IC50 (KB [11]): 5.8 µM

Compound: C=C(C)C(O)CC1=C(OC)C(=O)c2c(OC)cccc2C1=O (configuration not stated) [LANTALUCRATIN D]
- IC50 [3]: > 10 µM
- inhibition at 10 µM [17]: 8%
- inhibition at 10 µM (A549 [18]; A549, 72 h): 7%
- IC50 (MCF7 [4]): > 10 µM
- Activity (KB [13]): inactive
- inhibition at 10 µM (MCF7 [19]): 20%
- inhibition at 10 µM (1A9 [14]): 14%
- Activity (KB [15]): inactive
- Activity (HOS [20]): inactive
- Activity (CAKI-1 [12]): inactive
- Activity (1A9 [21]): inactive
- Activity (KB [22]): inactive
- IC50 (A549 [8]): > 10 µM
- IC50 (1A9 [10]): > 10 µM
- Activity (KB [16]): inactive

Compound: C=C(C)C(O)CC1=C(OC)C(=O)c2c(OC)ccc(O)c2C1=O (configuration not stated) [LANTALUCRATIN E]
- IC50 (CAKI-1 [2]): > 10 µM
- IC50 [3]: 7 µM
- IC50 (MCF7 [4]): 5.5 µM
- Activity (KB [13]): inactive
- Activity (KB [15]): inactive
- IC50 (HOS [6]): 8.7 µM
- inhibition at 10 µM (CAKI-1 [12]): 8%
- Activity (KB [22]): inactive
- IC50 (A549 [8]): 8.7 µM
- IC50 (1A9 [9]): 1.3 µM
- IC50 (1A9 [10]): 2.5 µM
- Activity (KB [16]): inactive

Compound: C=C(C)C(O)CC1=C(OC)C(=O)c2cc(OC)c(O)c(O)c2C1=O (configuration not stated) [LANTALUCRATIN F]
- IC50 (CAKI-1 [2]): > 10 µM
- Activity (U-87MG ATCC): inactive
- Activity (A549 [18]): inactive
- IC50 (MCF7 [4]): > 10 µM
- Activity (KB [13]): inactive
- inhibition at 10 µM (MCF7 [19]): 9%
- Activity (1A9 [14]): inactive
- Activity (KB [15]): inactive
- Activity (HOS [20]): inactive
- inhibition at 10 µM (CAKI-1 [12]): 13%
- Activity (1A9 [21]): inactive
- Activity (KB [22]): inactive
- Activity (KB [16]): inactive

Compound: CC1(C)CCC2=C(O1)c1ccccc1C(=O)C2=O [LAPACHONE]
- IC50 (KB [1]): 1.2 µM
- IC50 (CAKI-1 [2]): > 5 µM
- IC50 [3]: 2 µM
- IC50 (MCF7 [4]): 0.8 µM
- IC50 [5]: 2.2 µM
- IC50 (HOS [6]): 1.4 µM
- inhibition at 10 µM (CAKI-1 [12]): 42%
- IC50 (KB [7]): 1 µM
- IC50 (A549 [8]): 1.5 µM
- IC50 (1A9 [9]): 0.8 µM
- IC50 (1A9 [10]): 0.8 µM
- IC50 (KB [11]): 1.8 µM
